Publication PMC7392586 (Circulation, 2020)
Values joined by “and” are separate entries in the source; they are usually repeats but may differ in a detail not shown here. Identical values can stand only once. Like-named read-outs stand apart in the source and are kept apart here.

Key:
[1] = tested on: ADP-induced platelet aggregation in platelet-rich plasma; assay: Light transmittance aggregometry; assay type: in vivo, human; settings: for %IPA using LTA with ADP 20 µmol/L: at 30 minutes (primary endpoint), mean±SD
[2] = tested on: ADP-induced platelet aggregation in whole blood; assay: Multiple electrode aggregometry; assay type: in vivo, human; settings: % of patients
How it was run: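 STEMI patients not previously given a P2Y12 inhibitor. Hirudin-anticoagulated whole blood drawn at baseline and at 15 min, 30 min, 1, 2, 3 and 4–6 h after the study drug (bolus completion or oral ingestion); done at 2 centres. Blood diluted 1:2 in 0.9% NaCl, ADP-stimulated, aggregation recorded 6 min; AUC units. High residual reactivity: >46 U; percent of patients.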

platelet function = settings: 16 cardiac arrest survivors with STEMI, cited from earlier work
platelet inhibition = settings: pharmacodynamic data on cangrelor; cited from earlier work
[3] = tested on: platelet reactivity index; settings: CANTIC study; cited from earlier work
[4] = tested on: platelet reactivity (P2Y12 reaction units); settings: cited from earlier work; for HRPR (VerifyNow, cutoff PRU >208): 15 STEMI patients pretreated with ticagrelor
[5] = tested on: ADP-induced platelet aggregation in whole blood; settings: cited from earlier work; for mean platelet inhibition before the end of infusion / patients achieving 100% platelet inhibition: part 2 of the trial; for mean platelet inhibition before the end of infusion: cangrelor 4 μg/kg/min

## CSCCNc1nc(SCCC(F)(F)F)nc2c1ncn2[C@@H]1O[C@H](COP(=O)(O)OP(=O)(O)C(Cl)(Cl)P(=O)(O)O)[C@@H](O)[C@H]1O [Cangrelor]
[1]
  %IPA using LTA with ADP 20 µmol/L: 34.1±22.5%
[2]; at 15 minutes
  High residual platelet reactivity: AUC>46 using ADPtest (Multiplate): 8.6%
[2]; at 30 minutes
  High residual platelet reactivity: AUC>46 using ADPtest (Multiplate): ≈ 14%
[2]; at 2 hours
  High residual platelet reactivity: AUC>46 using ADPtest (Multiplate): ≈ 14%
Platelet function; targeted temperature management, interquartile range 10 to 25
  platelet function, median (Multiplate Analyzer): 18 U
Platelet function
  HRPR (Multiplate Analyzer, <46 U cutoff): none had HRPR
Platelet inhibition
  degree of platelet inhibition: > 80%
[3]
  nonresponders at vasodilator-stimulated phosphoprotein assay during drug infusion: 3 out of 22
[4]; CANTIC study
  patients with PRU higher than 208 U during drug infusion: No patient
[4]; at 15 minutes
  HRPR (VerifyNow, cutoff PRU >208): 6.7%
[4]; at 1 hour
  HRPR (VerifyNow, cutoff PRU >208): 0%
[4]; at the time of balloon inflation, 50 STEMI patients
  HRPR rate (VerifyNow, cutoff PRU >208): 10%
[5]; infusion 4 μg/kg/min for up to 69 hours, at 24 hours, 14 patients with unstable angina or non–Q-wave MI, whole blood impedance aggregometry, ADP 3 μmol/L
  mean IPA: 98.7±2.1%
[5]; infusion at 4 μg/kg/min, elective or urgent PCI, impedance aggregometry in heparinized blood, ADP 3 μmol/L
  mean %IPA: 99%
[5]
  mean platelet inhibition before the end of infusion: 100%
  patients achieving 100% platelet inhibition: 95%

## CC(=O)Oc1cc2c(s1)CCN(C(C(=O)C1CC1)c1ccccc1F)C2 (stereo not shown) [Chewed Prasugrel, Prasugrel]
[1]
  %IPA using LTA with ADP 20 µmol/L: 10.5±11.0%

## CC(=O)Oc1cc2c(s1)CCN(C(C(=O)C1CC1)c1ccccc1F)C2 (stereo not shown) [Integral Prasugrel, Prasugrel]
[1]
  %IPA using LTA with ADP 20 µmol/L: 6.3±11.4%

## CCCCS(=O)(=O)N[C@@H](Cc1ccc(OCCCCC2CCNCC2)cc1)C(=O)O [Tirofiban]
[1]
  %IPA using LTA with ADP 20 µmol/L: 95.0±8.9% and 95.0±9.0%
[1]; during drug infusion / within the first 2 hours
  HRPR rates (platelet aggregation >59% at LTA after ADP 20 µmol/L): No patient

B1: abciximab (antibody, chains of the INN, looked up, V domains shown)
VH: EVQLQQSGTVLARPGASVKMSCEASGYTFTNYWMHWVKQRPGQGLEWIGAIYPGNSDTSYIQKFKGKAKLTAVTSTTSVYMELSSLTNEDSAVYYCTLYDGYYVFAYWGQGTLVTVSA
VL: EIVLTQSPVTLSVTPGDSVSLSCRASRDISNNLHWFQQTSHESPRLLIKYASQSMSGIPSRFSGSGSGTDFTLSINSVETEDFGMYFCQQTNSWPYTFGGGTKLEIK
modifications: Fab
[5]
  mean platelet inhibition before the end of infusion: 100%
  patients achieving 100% platelet inhibition: 100%
